Data taken from ChEMBL document CHEMBL4706506 (Eur J Med Chem, 2020).
Active and inactive are the calls of the source. The calls are words filed in the database; no cut-off is given here.

Tests used:
HeLa = assay: Antiproliferative activity against human HeLa cells assessed as inhibition of cell proliferation measured after 48 hrs by CCK-8 assay; type: functional, cell-based
Summary of the method: (§1)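 RPMI-1640 with 10% FBS, 37 °C, 5% CO2. Cells seeded at 1-3 × 10^4/well and exposed to 0.00098–64 μM (nine 4-fold steps) or 0.1% DMSO vehicle for 48 h. CCK-8 then added for 4 h; absorbance read at 450 nm. IC50 taken from dose–response curves; mean ± SD of three independent experiments.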

B16-F0 [1] = assay: Antiproliferative activity against mouse B16-F0 cells assessed as inhibition of cell proliferation measured after 48 hrs by CCK-8 assay; type: functional, cell-based; conditions: B16F0, 48 h; summary of the method: as §1
MCF7 = assay: Antiproliferative activity against human MCF7 cells assessed as inhibition of cell proliferation measured after 48 hrs by CCK-8 assay; type: functional, cell-based; conditions: MCF7, 48 h
HCT-116 = assay: Antiproliferative activity against human HCT-116 cells assessed as inhibition of cell proliferation measured after 48 hrs by CCK-8 assay; type: functional, cell-based; conditions: HCT-116, 48 h; summary of the method: as §1
A549 = assay: Antiproliferative activity against human A549 cells assessed as inhibition of cell proliferation measured after 48 hrs by CCK-8 assay; type: functional, cell-based; conditions: A549, 48 h; summary of the method: as §1
B16-F0 [2] = assay: Stabilization of microtubules in mouse B16-F0 cells at 40 nM measured after 6 hrs by DAPI staining based Immunofluorescent assay relative to control; type: cell-based
Summary of the method: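 Fixed in 4% paraformaldehyde, permeabilized with 0.5% Triton X-100 for 15 min, goat serum blocked. Anti-tubulin antibody 2 h at 4 °C, then fluorescent secondary antibody and DAPI nuclear counterstain. Imaged by confocal microscopy.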

B16-F0 [3] = assay: Antitumour activity against mouse B16-F0 cells transplanted in C57/BL mouse assessed as decrease in tumour volume at 10 mg/kg, ip measured after 16 days in relative to control; type: functional; parameters: scale not given: the % may be the effect or the level left; conditions: time 16 day
B16-F0 [4] = assay: Antitumour activity against mouse B16-F0 cells transplanted in C57/BL mouse assessed as decrease in tumour weight at 10 mg/kg, ip measured after 16 days in relative to control; type: functional; parameters: scale not given: the % may be the effect or the level left; conditions: time 16 day
[5] = Toxicity in C57/BL mouse […] with mouse B16-F0 cells assessed as body weight loss at 10 to 20 mg/kg, ip measured after 16 days in relative to control; type: organism-based; conditions: in vivo, 384 h, dose 10-20 mg/kg, time 16 day
[6] = Toxicity in C57/BL mouse […] with mouse B16-F0 cells assessed as liver histology at 10 to 20 mg/kg, ip measured after 16 days by H and E staining method in relative to control; type: organism-based; conditions: in vivo, 384 h, dose 10-20 mg/kg, time 16 day
[7] = Metabolic stability in human liver microsomes assessed as half life in presence of NADPH at 0.5 uM measured after 4 hrs by LC/MS method; type: ADME, Microsome
[8] = Metabolic stability in mouse liver microsomes assessed as half life in presence of NADPH at 0.5 uM measured after 4 hrs by LC/MS method; type: ADME, Microsome

IC50 (HeLa) | IC50 (B16-F0 [1]) | IC50 (MCF7) | IC50 (HCT-116) | IC50 (A549) | half-life at 0.5 µM [7] | half-life at 0.5 µM [8] | SMILES | Activity (B16-F0 [2]) | Activity (B16-F0 [3]) | Activity (B16-F0 [4]) | Activity [5] | Activity [6]
> 10000 nM | > 10000 nM | > 10000 nM | > 10000 nM | > 10000 nM | – | – | COc1cc(-c2cc3nccc(-c4cc(OC)c(OC)c(OC)c4)n3n2)cc(OC)c1OC | – | – | – | – | –
187 nM | 657 nM | 74 nM | 1040 nM | 829 nM | – | – | COc1cc(-c2ccnc3cc(-c4ccc5ccn(C)c5c4)nn23)cc(OC)c1OC | – | – | – | – | –
97 nM | 1470 nM | 279 nM | 2440 nM | 233 nM | – | – | COc1cc(-c2ccnc3cc(-c4ccc5c(cnn5C)c4)nn23)cc(OC)c1OC | – | – | – | – | –
41 nM | 21 nM | – | – | – | – | – | CC(=O)O[C@H]1C(=O)[C@@]2(C)[C@H]([C@H](OC(=O)c3ccccc3)[C@]3(O)C[C@H](OC(=O)[C@H](O)[C@@H](NC(=O)c4ccccc4)c4ccccc4)C(C)=C1C3(C)C)[C@]1(OC(C)=O)CO[C@@H]1C[C@@H]2O [PACLITAXEL] | Active | 63.8% | 60.4% | Non-Toxic | Non-Toxic
125 nM | 55 nM | 23 nM | 187 nM | 170 nM | – | – | COc1cc(-c2ccnc3cc(-c4ccc5cc[nH]c5c4)nn23)cc(OC)c1OC | – | – | – | – | –
> 10000 nM | > 10000 nM | > 10000 nM | > 10000 nM | > 10000 nM | – | – | COc1cc(-c2ccnc3cc(-c4cccc(C#N)c4)nn23)cc(OC)c1OC | – | – | – | – | –
378 nM | 702 nM | 44 nM | 2050 nM | 1100 nM | – | – | COc1cc(-c2ccnc3cc(-c4ccc(N(C)C)cc4)nn23)cc(OC)c1OC | – | – | – | – | –
1490 nM | 4090 nM | 2320 nM | 3340 nM | 3060 nM | – | – | COc1cc(-c2ccnc3cc(-c4ccc(Cl)cc4)nn23)cc(OC)c1OC | – | – | – | – | –
160 nM | 1800 nM | 242 nM | 1530 nM | 643 nM | – | – | CCn1c2ccccc2c2cc(-c3cc4nccc(-c5cc(OC)c(OC)c(OC)c5)n4n3)ccc21 | – | – | – | – | –
1840 nM | 1770 nM | 2440 nM | 1860 nM | 2070 nM | – | – | COc1cc(-c2ccnc3cc(-c4ccc(C(F)(F)F)cc4)nn23)cc(OC)c1OC | – | – | – | – | –
399 nM | 185 nM | 95 nM | 762 nM | 1340 nM | – | – | COc1cc(-c2ccnc3cc(-c4cn(C)c5ccccc45)nn23)cc(OC)c1OC | – | – | – | – | –
> 10000 nM | > 10000 nM | > 10000 nM | > 10000 nM | > 10000 nM | – | – | COc1cc(-c2cc3nccc(-c4c[nH]c5ccccc45)n3n2)cc(OC)c1OC | – | – | – | – | –
241 nM | 391 nM | 26 nM | 261 nM | 272 nM | – | – | COc1cc(-c2ccnc3cc(-c4ccc(C)c(C)c4)nn23)cc(OC)c1OC | – | – | – | – | –
– | – | – | – | – | 17 min | < 5 min | COc1cc(C(=O)c2csc(-c3ccccc3)n2)cc(OC)c1OC | – | – | – | – | –
> 10000 nM | > 10000 nM | > 10000 nM | > 10000 nM | > 10000 nM | – | – | Cc1ccc(-c2cc3nccc(-c4ccc(F)cc4)n3n2)cc1 | – | – | – | – | –
5210 nM | 4780 nM | 4580 nM | 2160 nM | 3520 nM | – | – | Cn1ccc2cc(-c3cc4nccc(-c5ccc(F)cc5)n4n3)ccc21 | – | – | – | – | –
1830 nM | 1240 nM | 274 nM | 2110 nM | 1150 nM | – | – | COc1cc(-c2ccnc3cc(-c4cnn(C)c4)nn23)cc(OC)c1OC | – | – | – | – | –
> 10000 nM | > 10000 nM | > 10000 nM | > 10000 nM | > 10000 nM | – | – | COc1cc(-c2ccnc3c(-c4c[nH]c5ccccc45)cnn23)cc(OC)c1OC | – | – | – | – | –
